These results are taken from ChEMBL document CHEMBL1150296, “Synthesis and DNA cleaving activity of water-soluble non-conjugated thienyl tetraynes” (Bioorg Med Chem, 2008).

Assay [1] concerns Escherichia coli. Description: Induction of Escherichia coli pBluescript 2 KS+ DNA cleavage by gel electrophoresis. The procedure, abridged:
(§1)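 pBluescript II KS+ (2.0 µg) incubated overnight at 37 °C with tetrayne in 20 µL, final DMSO 3.0%. Level 1.0 mM; 0.1, 0.3, 0.6 mM also run for the dose series. DNA ethanol-precipitated, redissolved, held 60 °C 10 min then 37 °C 30 min, run on 0.7% agarose; ethidium bromide stain, UV imaging of supercoiled, nicked and linear forms.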

Assay [2] deals with Escherichia coli. Description: Induction of Escherichia coli pBluescript 2 KS+ DNA cleavage assessed as formation of burst star shaped architecture at 1 mM by atomic force microscopy. The procedure, abridged: (§2)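 Plasmid exposed to tetrayne (1.0 mM, 37 °C, 6 h), ethanol-precipitated, pellet taken up in water. Sample spotted on flat mica for 1 min at room temperature, excess water blown off with air, then single DNA molecule shapes imaged by atomic force microscopy.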

The subject of assay [3] is Escherichia coli. The assay can be described thus: Induction of Escherichia coli pBluescript 2 KS+ DNA cleavage assessed as linear form 3 at 1 mM by atomic force microscopy. The procedure, abridged: as §2
For assay [4], the system named is Escherichia coli. The assay can be described thus: Induction of Escherichia coli pBluescript 2 KS+ DNA cleavage assessed as increase in nicked form 2 at 1 mM by gel electrophoresis. The procedure, abridged: as §1
The subject of assay [5] is Escherichia coli. The assay can be described thus: Induction of Escherichia coli pBluescript 2 KS+ DNA cleavage assessed as increase in form 3 at 1 mM by gel electrophoresis. The procedure, abridged: as §1
Assay [6] deals with Escherichia coli. The assay can be described thus: Effect on DNA cleavage in ampicillin resistant Escherichia coli DH5alpha transformed pBluescript 2 KS+ DNA assessed as number of colonies at 1 mM after 15 hrs by transformation assay. The procedure, abridged: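 Plasmid DNA (2.0 µg) exposed to tetrayne at 1.0 mM (final DMSO 3.0%) at 37 °C, recovered by ethanol precipitation, redissolved in water and heated 60 °C for 10 min. Heat-shock transformation of competent E. coli (DH5a or JM109) at 42 °C for 1 min, 1 h recovery in LB at 37 °C, plating on ampicillin (100 mg/L) LB agar, 37 °C for 15 h; colonies counted.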

Assay [7] has as its system Escherichia coli. The assay can be described thus: Induction of Escherichia coli pBluescript 2 KS+ DNA cleavage assessed as decrease in form 1 at 1 mM by gel electrophoresis. The procedure, abridged:
as §1

Each structure is given as a SMILES string. The source made the active and inactive calls. No cut-off for these calls is given here.

`COCc1ccccc1C#CC#Cc1cc(CN(C)C)sc1C(=O)C#CC#CC(C)(C)C`: the Activity result in the assay on Escherichia coli [1] was “Dose-dependent effect”; in the assay with Escherichia coli [6], 8. In addition, the result in the assay on Escherichia coli [2], with Escherichia coli [3], in the assay with Escherichia coli [4], with Escherichia coli [5] and in the assay with Escherichia coli [7] was Active.

Consider `CN(C)C`, for which the Activity in the assay on Escherichia coli [6] was greater than 1000.

Consider `COCc1ccccc1C#CC#Cc1cc(C(=O)O)sc1C(O)C#CC#CC(C)(C)C` (stereo unspecified), for which, in the assay with Escherichia coli [6], the Activity is greater than 1000.

For the compound `COCc1ccccc1C#CC#Cc1cc(CN(C)C)sc1C(O)C#CC#CC(C)(C)C` (stereo unspecified), in the assay on Escherichia coli [6], the Activity was greater than 1000.

As for `COCc1ccccc1C#CC#Cc1cc(C(=O)O)sc1C(=O)C#CC#CC(C)(C)C`, in the assay with Escherichia coli [6], the Activity was greater than 1000.
